Laboratory results from ChEMBL document CHEMBL4364270, “Structure-activity relationship studies on Bax activator SMBA1 for the treatment of ER-positive and triple-negative breast cancer” (Eur J Med Chem, 2019).
The source made the active and inactive calls. The rule behind the calls is not given here.

How the values were obtained:
MCF7 [1] = experiment: Antiproliferative activity against ER-positive human MCF7 cells assessed as reduction in cell growth incubated for 48 hrs by MTT assay; type: functional, cell-based; settings: MCF7, 48 h
Summary of the method: (§1)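 MTT viability: MCF-7 and MDA-MB-231 seeded 1×10^4 cells/well, exposed to DMSO or 0.01-100 μM for 48 h; MTT (5 mg/mL in PBS) added 4 h, formazan dissolved in DMSO, OD 550 nm; quadruplicate wells; IC50 fitted for compounds giving >50% inhibition at 10 µM; at least three independent experiments.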

MCF7 [2] = experiment: Induction of apoptosis in ER-positive human MCF7 cells assessed as upregulation of caspase3 cleavage incubated for 48 hrs by Western blot analysis; type: functional, cell-based
MDA-MB-231 [3] = experiment: Antiproliferative activity against triple negative human MDA-MB-231 cells assessed as reduction in cell growth at 1 uM incubated for 48 hrs by MTT assay relative to control; type: functional; settings: MDA-MB-231, 48 h; summary of the method: as §1
MDA-MB-231 [4] = experiment: Inhibition of colony formation in triple negative human MDA-MB-231 cells at 1 uM supplemented with fresh medium containing compound every 72 hrs for 2 weeks by crystal violet staining based assay; type: functional, cell-based
Summary of the method: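 Clonogenic assay: 800 cells per well seeded, treated after 24 h with 1 μM or DMSO vehicle, medium with compound renewed every 72 h for 2 weeks; PBS wash, 0.01% crystal violet 10 min, whole-well density digitally quantified; triplicate, one-way ANOVA, SD error bars.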

[5] = target: Apoptosis regulator BAX (Homo sapiens) (UniProt Q07812); experiment: Activation of Bax in ER-positive human MCF7 cells assessed as reduction in Bax phosphorylation at Ser184 at 5 uM incubated upto 48 hrs by Western blotting analysis; type: cell-based; settings: TDE = time-dependent effect
Summary of the method: (§2)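 Western blot of MCF-7 (and MDA-MB-231 for cytosolic fractions) cells exposed to 5 μM over 0-48 h; 30 µg protein per lane on SDS-PAGE, PVDF transfer, 5% milk block, overnight primary antibodies (total Bax, p-Bax, active Bax 6A7, cytochrome C), ECL detection; cytosolic fraction used for cytochrome c and Bax.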

MCF7 [6] = experiment: Induction of apoptosis in ER-positive human MCF7 cells assessed as decrease in cytosolic Bax level at 5 uM incubated for 48 hrs by Western blot analysis; type: functional, cell-based; summary of the method: as §2
[7] = target: Apoptosis regulator BAX (Homo sapiens) (UniProt Q07812); experiment: Activation of Bax in triple-negative human MDA-MB-231 cells assessed as increase in cytosolic cytochrome C level at 5 uM incubated for 48 hrs by Western blot analysis; type: cell-based; summary of the method: as §2
MCF7 [8] = experiment: Antiproliferative activity against ER-positive human MCF7 cells assessed as reduction in cell viability at 10 uM incubated for 48 hrs by MTT assay relative to control; type: functional; settings: MCF7, 48 h; summary of the method: as §1
MDA-MB-468 [9] = experiment: Antiproliferative activity against triple negative human MDA-MB-468 cells assessed as reduction in cell growth at 1 uM incubated for 72 hrs by MTT assay relative to control; type: functional; settings: MDA-MB-468, 72 h
Summary of the method: (§3)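 MTT viability after 72 h exposure at indicated concentrations; cells seeded at 1×10^3 cells/well (T47D, MDA-MB-468, MCF-10A, MCF-7/ADR) in 96-well plates; quadruplicate wells, independently repeated three times; IC50 as mean ± SE of at least three experiments.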

[10] = Toxicity in mouse xenografted with triple-negative human MDA-MB-231 cells assessed as slight reduction in body weight at 2.5 mg/kg, ip administered once daily for 7 days; type: organism-based; settings: in vivo, 168 h
Summary of the method: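 Female nude mice (6 weeks) given 2.5×10^6 MDA-MB-231 cells in PBS into third mammary fat pad, randomized into four groups; at 200 mm³ tumor volume dosed i.p. daily for 7 days in 50% DMSO/50% PEG vehicle; tumor volume (0.5×L×W²) and body weight measured daily; one-way ANOVA.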

MCF7 [11] = experiment: Potency index, ratio of SMBA1 IC50 to compound IC50 for antiproliferative activity against ER-positive human MCF7 cells assessed as reduction in cell growth incubated for 48 hrs by MTT assay; type: functional
MDA-MB-231 [12] = experiment: Antiproliferative activity against triple negative human MDA-MB-231 cells assessed as reduction in cell growth at 10 uM incubated for 48 hrs by MTT assay relative to control; type: functional; settings: MDA-MB-231, 48 h; summary of the method: as §1
MDA-MB-468 [13] = experiment: Antiproliferative activity against triple negative human MDA-MB-468 cells assessed as reduction in cell growth incubated for 72 hrs by MTT assay; type: functional, cell-based; settings: MDA-MB-468, 72 h; summary of the method: as §3
MDA-MB-231 [14] = experiment: Induction of apoptosis in triple-negative human MDA-MB-231 cells assessed as decrease in cytosolic Bax level at 5 uM incubated for 48 hrs by Western blot analysis; type: functional, cell-based; summary of the method: as §2
[15] = target: Apoptosis regulator BAX (Homo sapiens) (UniProt Q07812); experiment: Activation of Bax in ER-positive human MCF7 cells assessed as increase in active Bax 6A7 isoform protein level at 5 uM incubated upto 48 hrs by Western blot analysis; type: cell-based; summary of the method: as §2
MDA-MB-231 [16] = experiment: Induction of apoptosis in triple-negative human MDA-MB-231 cells assessed as downregulation of cyclin D1 level incubated for 48 hrs by Western blot analysis; type: functional, cell-based
Summary of the method: (§4)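 Western blot: cells harvested after treatment, lysates quantified by Bradford (BSA standard), 30 µg protein resolved by SDS-PAGE, transferred to PVDF, blocked in 5% nonfat milk, probed overnight with anti-PARP-1, anti-cleaved PARP-1 or anti-cyclin D1 (1:1,000) and β-actin loading control; ECL visualization.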

[17] = target: Apoptosis regulator BAX (Homo sapiens) (UniProt Q07812); experiment: Activation of Bax in ER-positive human MCF7 cells assessed as increase in cytosolic cytochrome C level at 5 uM incubated for 48 hrs by Western blot analysis; type: cell-based; summary of the method: as §2
T47D = experiment: Antiproliferative activity against ER-positive human T47D cells assessed as reduction in cell growth incubated for 72 hrs by MTT assay; type: functional, cell-based; summary of the method: as §3
MDA-MB-231 [18] = experiment: Potency index, ratio of SMBA1 IC50 to compound IC50 for antiproliferative activity against triple negative human MDA-MB-231 cells assessed as reduction in cell growth incubated for 48 hrs by MTT assay; type: functional
MDA-MB-231 [19] = experiment: Induction of apoptosis in triple negative human MDA-MB-231 cells assessed as appearance of concentrated dense granules at 5 to 10 uM incubated for 24 hrs by Hoechst 33342 staining based fluorescence microscopy; type: functional, cell-based
Summary of the method: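 Cells on coverslips (2.5×10^5/well) treated with DMSO or 5 and 10 μM for 24 h, washed in binding buffer, stained 15 min with FITC-annexin V, ethidium homodimer III and Hoechst 33342, mounted and imaged by fluorescence microscopy (DAPI filter) from center and peripheral regions.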

MDA-MB-231 [20] = experiment: Induction of apoptosis in triple-negative human MDA-MB-231 cells assessed as upregulation of PARP1 cleavage incubated for 48 hrs by Western blot analysis; type: functional, cell-based; summary of the method: as §4
MDA-MB-231 [21] = experiment: Induction of apoptosis in triple negative human MDA-MB-231 cells assessed as upregulation of caspase3 cleavage incubated for 48 hrs by Western blot analysis; type: functional, cell-based
MDA-MB-231 [22] = experiment: Potency index, ratio of IC50 of (E/Z)-2-(2-((2-nitro-9H-fluoren 9-ylidene)methyl)phenoxy)ethan-1-amine to IC50 of compound for antiproliferative activity against triple negative human MDA-MB-231 cells assessed as reduction in cell growth incubated for 48 hrs by MTT assay; type: functional
MCF-10A = experiment: Antiproliferative activity against human MCF10A cells assessed as reduction in cell growth incubated for 72 hrs by MTT assay; type: functional, cell-based; summary of the method: as §3
MCF7 [23] = experiment: Antiproliferative activity against ER-positive human MCF7 cells assessed as reduction in cell growth at 1 uM incubated for 48 hrs by MTT assay relative to control; type: functional; settings: MCF7, 48 h; summary of the method: as §1

Chain of Apoptosis regulator BAX (Homo sapiens) (Q07812 whole entry, canonical isoform): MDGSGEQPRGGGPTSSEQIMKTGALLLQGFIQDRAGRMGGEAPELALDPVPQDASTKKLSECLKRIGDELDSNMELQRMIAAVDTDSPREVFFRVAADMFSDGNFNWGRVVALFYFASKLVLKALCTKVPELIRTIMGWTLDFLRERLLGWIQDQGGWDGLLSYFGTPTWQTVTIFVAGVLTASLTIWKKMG

NCCOc1ncccc1C=C1c2ccccc2-c2ccc([N+](=O)[O-])cc21
IC50 (MCF7 [1]): 0.06 µM
Activity (MCF7 [2]): Dose-dependent effect
inhibition at 1 µM (MDA-MB-231 [3]): > 50%
inhibition (MDA-MB-231 [4]): Active
inhibition [5]: Tde
Activity (MCF7 [6]): Active
Activity [7]: Active
inhibition at 10 µM (MCF7 [8]): > 50%
inhibition at 1 µM (MDA-MB-468 [9]): > 50%
Activity [10]: Toxic
Ratio IC50 (MCF7 [11]): 80 - 130
inhibition at 10 µM (MDA-MB-231 [12]): > 50%
IC50 (MDA-MB-468 [13]): 1.61 µM
Activity (MDA-MB-231 [14]): Active
Activity [15]: Active
Activity (MDA-MB-231 [16]): Dose-dependent effect
Activity [17]: Active
IC50 (T47D): 1.2 µM
Ratio IC50 (MDA-MB-231 [18]): 80 - 130
Activity (MDA-MB-231 [19]): Active
Activity (MDA-MB-231 [20]): Dose-dependent effect
Activity (MDA-MB-231 [21]): Dose-dependent effect
Ratio IC50 (MDA-MB-231 [22]): 40 - 60
IC50 (MCF-10A): 0.11 µM
inhibition at 1 µM (MCF7 [23]): > 50%
